# Sampled rows, rich in hits. Any-hit rate of the full collection: about 1.5%.
# GSIS activator: primary screen for activators of insulin secretion dependent on glucose, INS-1E cells, GLuc reporter luminescence | INS-1E GLuc reporter insulin secretion, 2-3 h | activation, % at 16.6 µM | 370,000 compounds, 0.61% hits;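 active = lowest replicate activation of at least 40%, so every replicate reaches that level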;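 note: 0% = median of neutral control wells and 100% = median of IBMX positive control wells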
# S100A4 MyoIIA: inhibitors of human S100A4 binding to myosin IIA peptide; P26447; inhibition, % at 10.7 µM; AID 652163; 360,000 compounds, 0.14% hits; S100A4/TAMRA-MyoIIA peptide fluorescence polarization;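 active = mean inhibition of at least 70% across replicates, with every replicate also reaching that level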
# Target sequence (P26447 whole entry, looked up): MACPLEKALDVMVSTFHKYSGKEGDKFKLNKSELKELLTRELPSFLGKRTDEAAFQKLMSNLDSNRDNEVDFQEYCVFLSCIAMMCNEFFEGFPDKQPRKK
#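 assay system = human S100A4 monomer with TAMRA-labelled myosin IIA peptide | also added = labelled myosin peptide probe, 5 nM | incubation = 5 min between mix addition and reading | control set = DMSO and TFP controls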
# ERp5 block: ERp5 (human) disulfide isomerase inhibition. Q15084. ERp5 insulin aggregation, absorbance 650 nm, 90 min. inhibition, % at 9.99 µM. 350,000 compounds, 0.05% hits. AID 651711;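 active = mean replicate inhibition above about 25%, with every replicate also reaching it, limit read from the data, passing the limit was not always enough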
# PDI inh: inhibitors of human protein disulfide isomerase; P07237; PDI insulin aggregation turbidity, A650, 90 min; inhibition, % at 10 µM; 350,000 compounds, 0.052% hits; AID 588391;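 active = mean inhibition across replicates of 30% or more, whatever share of single replicates reach that level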
# SIRT5 block: inhibitors of human sirtuin-5 desuccinylase | Q9NXA8 | Purified SirT5, succinyl-peptide AMC, trypsin-coupled fluorescence | inhibition, % at 15 µM | 330,000 compounds, 1.1% hits | AID 652115; in the data active = inhibition above about 15%
# Target sequence (Q9NXA8 whole entry, looked up): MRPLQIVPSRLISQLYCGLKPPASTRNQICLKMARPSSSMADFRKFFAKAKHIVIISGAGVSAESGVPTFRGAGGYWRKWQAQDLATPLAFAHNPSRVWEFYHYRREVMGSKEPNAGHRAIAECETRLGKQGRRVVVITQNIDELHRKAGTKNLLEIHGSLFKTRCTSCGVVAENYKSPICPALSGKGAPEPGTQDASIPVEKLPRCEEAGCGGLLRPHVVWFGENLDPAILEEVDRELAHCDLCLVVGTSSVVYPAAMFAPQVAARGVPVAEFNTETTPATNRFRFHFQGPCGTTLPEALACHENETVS
# Starred values were filed as active, the others as inactive; . = not tested or not shown.
SMILES,GSIS activator,S100A4 MyoIIA,ERp5 block,PDI inh,SIRT5 block
COc1ccc(-c2ccc3c(c2)O[C@H](CN(C)Cc2cccnc2)[C@@H](C)CN([C@H](C)CO)S3(=O)=O)cc1,-15,108*,-5,.,5
C[C@@H]1CN([C@H](C)CO)C(=O)c2cc(NC(=O)Nc3cccc4ccccc34)ccc2O[C@H]1CN(C)Cc1ccc(C(=O)Nc2ccccc2N)cc1,-1,7,1,.,.
CN(C)C(=O)C[C@@H]1C=C[C@@H](NC(=O)NC2CCCC2)[C@@H](CO)O1,-2,-28,-2,.,-2
C[C@H](CO)N1C[C@H](C)[C@@H](CN(C)C(=O)CN(C)C)Oc2ncc(C#Cc3ccccc3)cc2C1=O,13,0,7,.,-3
O=C(C[C@H]1CC[C@@H]2[C@H](COC[C@@H](O)CN2CC2CCOCC2)O1)N1CCOCC1,-2,1,2,.,2
COc1ccc(NC(=O)N(C)C[C@@H]2Oc3ccc(NC(=O)Nc4ccc5c(c4)OCO5)cc3C(=O)N([C@@H](C)CO)C[C@@H]2C)cc1,-7,2,-5,.,3
CC(C)(C)C(=O)Nc1sc2c(c1C(=O)Nc1ccccn1)CCCC2,-8,7,1,9,18*
C[C@@H]1CCCCO[C@@H](CN(C)S(=O)(=O)c2ccc(F)cc2)[C@H](C)CN([C@H](C)CO)C(=O)c2cc(NC(=O)Nc3ccc(C(F)(F)F)cc3)ccc2O1,28,-3,-3,.,15*
Cc1ccc(NC(=S)c2ccc3ccccc3n2)c(C)c1,57*,-18,-3,4,0
COc1ccc(S(=O)(=O)N(C)C[C@H]2OCCCC[C@@H](C)Oc3ccc(NS(=O)(=O)c4ccc(F)cc4)cc3C(=O)N([C@@H](C)CO)C[C@@H]2C)cc1,1,-13,-2,.,23*
C[C@@H]1CN([C@H](C)CO)C(=O)c2cc(NC(=O)c3ccncc3)ccc2O[C@@H](C)CCCCO[C@H]1CN(C)S(=O)(=O)c1cn(C)cn1,-3,9,7,.,1
CCC(=O)N1CC2(CN(Cc3nccs3)C2)c2c(n(C)c3cc(OC)ccc23)[C@@H]1CO,37,.,.,.,.
Cc1c(NC(=O)c2ccc(NC(=O)C3CC3)cc2)cccc1C(=O)O,5,-7,1,3,20*
CN1C(=O)c2cc(NC(=O)c3ccccc3Cl)ccc2OC[C@@H]2O[C@@H](CC(=O)NCC(F)(F)F)CC[C@H]21,.,127*,-3,.,4
COc1ccc(-c2ccc3oc(-c4ccc(OC)cc4)c(C#CCCO)c3c2)cc1,67*,3,3,15,.
CCN(CCCNC(=O)C1CCC(=O)N1Cc1ccccc1Cl)c1cccc(C)c1 (stereo not drawn),2,.,.,-2,.
N#C[C@H]1[C@@H](c2ccccc2-c2cccc(F)c2)[C@@H](CO)N1C(=O)C1CC1,-14,-2,-3,.,-2
COc1ccc(S(=O)(=O)Nc2ccc3c(c2)C(=O)N([C@H](C)CO)C[C@@H](C)[C@@H](CN(C)S(=O)(=O)c2ccccc2)OCCCC[C@@H](C)O3)cc1,-52,1,-3,.,24*
COCC(=O)Nc1ccc2c(c1)OC[C@H](C)N(CC1CC1)C[C@@H](C)[C@@H](OC)CN(C)C2=O,6,7,2,.,20*
N#C/C(=C\c1ccccc1OCc1ccc(C(=O)O)cc1)C(=O)Nc1ccc(O)cc1,4,-2,-1,51*,1
Cc1cc(C)c2nc(N3C(=O)C(O)=C(C(=O)c4ccco4)C3c3ccc(O)cc3)sc2c1 (stereo not drawn),13,6,2,-2,17*
O=C(C[C@@H]1C[C@@H]2c3cc(NC(=O)c4cccnc4)ccc3O[C@@H]2[C@H](CO)O1)NCc1ccc(Oc2ccccc2)cc1,5,4,-4,.,-3
C[C@H](O)C#Cc1cnc2c(c1)C(=O)N([C@@H](C)CO)C[C@H](C)[C@@H](CN(C)Cc1ccccn1)O2,5,-9,0,.,-3
c1ccc(-c2nnc3ccc(N4CCC5(CC4)OCCO5)nn23)cc1,61*,.,.,5,.
O=S(=O)(c1cccs1)N1CCCCN2[C@H](C1)[C@H](c1ccc(C3=CCCC3)cc1)[C@@H]2CO,9,9,4,.,2
SMILES,GSIS activator,S100A4 MyoIIA,ERp5 block,PDI inh,SIRT5 block
C[C@H]1CN([C@@H](C)CO)C(=O)Cc2cc(NS(=O)(=O)c3cccs3)ccc2O[C@@H]1CN(C)C(=O)Nc1ccc(F)cc1,-4,-9,-3,.,-5
CCCNC(=O)[C@H]1[C@H](CO)[C@H]2Cn3c(ccc(/C=C/c4ccccc4)c3=O)[C@@H]1N2C(C)=O,20,4,71*,.,-125
COc1ccc(C(=O)N2CCN(S(=O)(=O)c3ccc(C)cc3)CC2)cc1S(=O)(=O)N1CCOCC1,-2,2,-5,-4,20*
C[C@H](NC(=O)C[C@H]1C=C[C@@H](NS(=O)(=O)c2cccc(F)c2)[C@H](CO)O1)c1ccccc1,9,39,2,.,2
COc1ccc(S(=O)(=O)Nc2ccc3c(c2)C(=O)N([C@H](C)CO)C[C@H](C)[C@H](CN(C)C(=O)Nc2ccccc2)OCCCC[C@H](C)O3)cc1,-16,108*,15,.,1
O=S(=O)(Nc1ccc(C(O)(C(F)(F)F)C(F)(F)F)cc1)c1ccc(Cl)c2nonc12,.,.,.,34*,.
O=C(O)[C@H]1[C@H](CO)[C@H]2Cn3c(ccc(C4=CCCCC4)c3=O)[C@H]2N1Cc1ccc2c(c1)OCO2,5,24,2,.,-1
Cc1noc(C)c1NC(=O)N(C)C[C@@H]1OCCCC[C@@H](C)Oc2ccc(NC(=O)Nc3ccccc3)cc2C(=O)N([C@H](C)CO)C[C@@H]1C,14,.,.,.,.
COc1cccc(S(=O)(=O)N[C@@H]2CC[C@H](CC(=O)NC3CCC3)O[C@H]2CO)c1,-3,1,-2,.,-4
CO[C@H]1CC[C@H]2CCN(C)C(=O)C[C@H](c3ccccc3)CN(C)C(=O)c3cccc(C#N)c3OC[C@@H]1O2,14,-1,6,.,-1
O=C(O)c1cncc(Br)c1,0,2,3,-4,0
CSc1ccccc1NC(=O)c1cnccn1,11,.,.,-1,.
COCC(=O)N1CC2(CCN(Cc3cccnc3)CC2)c2c(n(C)c3cc(OC)ccc23)[C@H]1CO,14,-1,1,.,-2
COC(=O)C1=C(C)N(Cc2ccc(C(F)(F)F)cc2)C(=NCC2CC2)NC1c1ccccc1 (stereo not drawn),60*,-4,4,.,.
CCNC(=O)C[C@H]1CC[C@@H]2[C@H](COc3ccc(NC(=O)c4cccs4)cc3C(=O)N2C)O1,-3,8,-3,.,-2
Cc1cccc(C)c1NC(=O)COC(=O)c1cc(=O)[nH]c2ccccc12,3,6,0,-4,17*
COc1ccc(S(=O)(=O)Nc2ccc3c(c2)C(=O)N([C@H](C)CO)C[C@H](C)[C@H](CN(C)C(=O)Nc2ccc(F)cc2)OCCCC[C@H](C)O3)cc1,-14,10,2,.,17*
C[C@H](CO)N1C[C@H](C)[C@H](CN(C)Cc2ccccc2)Oc2c(NC(=O)CCCCCC(=O)Nc3ccccc3N)cccc2C1=O,-3,108*,-4,.,2
Cn1c(SCc2nc(-c3ccccc3)no2)nnc1-c1cccs1,.,.,.,5,.
O=C(C[C@@H]1C=C[C@@H](NC(=O)CN2CCOCC2)[C@H](CO)O1)NC1CCCCC1,4,4,1,.,26*
